ChEMBL document CHEMBL1138633, “Synthesis and CYP24 inhibitory activity of 2-substituted-3,4-dihydro-2H-naphthalen-1-one (tetralone) derivatives” (Bioorg Med Chem Lett, 2004)
pIC50: −log10 of the molar value.

Each molecule was assayed against T1, 1,25-dihydroxyvitamin D(3) 24-hydroxylase, mitochondrial (Rattus norvegicus, UniProt Q09128) (assay: Inhibitory activity against 25-hydroxyvitamin D3 24-hydroxylase of rat kidney mitochondria).
T1 sequence (Q09128 whole entry): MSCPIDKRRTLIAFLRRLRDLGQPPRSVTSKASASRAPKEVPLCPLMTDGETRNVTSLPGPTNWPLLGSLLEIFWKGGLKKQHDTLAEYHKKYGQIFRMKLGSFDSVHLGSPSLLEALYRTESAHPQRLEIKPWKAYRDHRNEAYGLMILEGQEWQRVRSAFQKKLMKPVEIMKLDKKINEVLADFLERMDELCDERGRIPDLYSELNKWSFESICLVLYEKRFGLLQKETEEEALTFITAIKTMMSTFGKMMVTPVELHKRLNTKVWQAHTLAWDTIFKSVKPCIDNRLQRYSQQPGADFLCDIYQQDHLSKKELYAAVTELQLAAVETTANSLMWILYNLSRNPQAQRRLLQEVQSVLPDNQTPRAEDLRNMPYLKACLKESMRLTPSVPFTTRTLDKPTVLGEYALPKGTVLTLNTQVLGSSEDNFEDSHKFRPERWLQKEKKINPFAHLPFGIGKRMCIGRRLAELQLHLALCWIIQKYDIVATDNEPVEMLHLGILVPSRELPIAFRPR
How it was run: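 Substrate was [26,27-methyl-3H]-25-hydroxyvitamin D3, taken from a stock of labelled plus unlabelled 25 µM 25(OH)D3 holding 5 µCi/mL. It was incubated with NADPH and inhibitor at varying concentrations (in acetonitrile) in phosphate buffer pH 7.4, shaking at 37 °C for 30 min. Metabolites were extracted with ethyl acetate and analysed by HPLC with online radioactivity detection, quantified by peak area. Results are % inhibition relative to an acetonitrile control.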
Work on `O=C1c2ccc(O)cc2CCC1Cc1ccc(O)cc1` (stereo not drawn) yielded a pIC50 of 5.05.
`O=C1c2ccc(O)cc2CCC1Cc1ccc(-c2ccccc2)cc1` (stereo not drawn) showed a pIC50 of less than 4.70.
`COc1ccc2c(c1)CC/C(=C\c1ccccc1Br)C2=O` gave a pIC50 of 4.00.
Work on `O=C1/C(=C/c2ccccc2-c2ccccc2)CCc2cc(O)ccc21` yielded a pIC50 of less than 4.00.
For `O=C1c2ccc(O)cc2CCC1Cc1ccccc1-c1ccccc1` (stereo not drawn), the pIC50 was 5.68.
With `COc1ccc2c(c1)CCC(Cc1cc(C(F)(F)F)ccc1C(F)(F)F)C2=O` (stereo not drawn) the pIC50 was 5.35.
Molecule `COc1ccc2c(c1)CCC(Cc1ccc(O)cc1)C2=O` (stereo not drawn) has a pIC50 of 5.46.
`COc1ccc2c(c1)CCC(Cc1ccc(O)cc1)C2` (stereo not drawn) was tested, and the pIC50 was 5.59.
`COc1ccc2c(c1)CC/C(=C\c1cccc(N(C)C)c1)C2=O` was tested, and the pIC50 was less than 4.00.
`COc1ccc2c(c1)CC/C(=C\c1ccc(O)cc1)C2=O` gave a pIC50 of less than 4.70.
Molecule `O=C1/C(=C/c2ccc(O)cc2)CCc2cc(O)ccc21` has a pIC50 of less than 4.70.
With `CN(C)c1ccc(CC2CCc3cc(O)ccc3C2=O)cc1` (stereo not drawn) the pIC50 was 4.74.
For `CC(=O)N1CCN(c2ccc(OC[C@H]3CO[C@](Cn4ccnc4)(c4ccc(Cl)cc4Cl)O3)cc2)CC1` [KETOCONAZOLE], the pIC50 was 4.70.
Molecule `COc1ccc2c(c1)CC/C(=C\c1ccccc1C)C2=O` has a pIC50 of less than 4.70.
With `CN(C)c1ccc(/C=C2\CCc3cc(O)ccc3C2=O)cc1` the pIC50 was less than 4.00.
For `COc1ccc2c(c1)CC/C(=C\c1cc(C(F)(F)F)ccc1C(F)(F)F)C2=O`, the pIC50 was less than 4.00.
Molecule `O=C1/C(=C/c2ccc(-c3ccccc3)cc2)CCc2cc(O)ccc21` has a pIC50 of less than 4.00.
`COc1ccc2c(c1)CCC(Cc1ccccc1C)C2=O` (stereo not drawn) gave a pIC50 of 6.05.
